Assay outcomes as filed in PubChem BioAssay.
KCNK9 block = inhibitors of human KCNK9 two-pore domain potassium channel; 310,000 compounds, 1.2% hits; HEK293 KCNK9, FluxOR thallium flux fluorescence; hits give low values; Q9NPC2; B-score at 10 µM;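 active = ratio B-score over 3 SD below the library mean, with starting fluorescence within 5 SD of its mean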;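 also: negative B-score means less thallium flux so channel inhibition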
Target sequence (Q9NPC2 whole entry, looked up, the tested form may be a part): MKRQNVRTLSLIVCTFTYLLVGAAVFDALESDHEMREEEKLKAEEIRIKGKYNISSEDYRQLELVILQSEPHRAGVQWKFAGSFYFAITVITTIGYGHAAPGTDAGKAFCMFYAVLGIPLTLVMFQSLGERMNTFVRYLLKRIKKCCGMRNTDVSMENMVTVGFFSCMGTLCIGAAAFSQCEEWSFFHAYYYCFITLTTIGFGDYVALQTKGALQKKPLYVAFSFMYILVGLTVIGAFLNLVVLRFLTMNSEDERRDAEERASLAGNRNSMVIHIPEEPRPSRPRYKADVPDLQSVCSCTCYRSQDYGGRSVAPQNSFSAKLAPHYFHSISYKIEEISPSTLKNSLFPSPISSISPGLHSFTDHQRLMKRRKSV
KCNQ1 pot = human KCNQ1 channel potentiation or activation; CHO-K1 KCNQ1, thallium flux FluxOR fluorescence; hits give high values; AID 2648; B-score at 10 µM; 310,000 compounds, 0.35% hits; P51787;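 active = fluorescence ratio B-score, a plate-corrected score, at least three library SD, with initial intensity B-score within 5 SD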
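System: Stable KCNQ1 CHO-K1 line | Incubation: 90 min dye loading and 20 min compound exposure, both at room temperature | Measure: Ratio B score | Medium: Assay buffer for compound exposure, DMSO matched across wells | Compound dosing: Single-concentration screen | Probe or stimulus: K+/Tl+ depolarizing stimulus | Measured by: Kinetic FluxOR fluorescence, 10 s baseline plus 110 s post-stimulus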
KCNQ1 block = inhibitors of human KCNQ1 potassium channel; P51787; B-score at 10 µM; CHO-K1 KCNQ1, FluxOR thallium flux fluorescence; hits give high values; 310,000 compounds, 1.3% hits;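 active = compounds whose thallium flux B-score, printed positive for inhibition, exceeds three library SD while starting fluorescence stays within three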;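 also: channel opened by potassium depolarization with thallium stimulus after 20 min compound exposure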
KCNK3 block = human KCNK3 channel inhibition, primary screen. O14649. CHO-KCNK3 thallium flux, FluxOR fluorescence; hits give low values. B-score at 10 µM. 340,000 compounds, 0.84% hits. AID 602410;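 active = B-score under library mean minus 4 SD, starting fluorescence ratio at most library mean plus 5 SD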;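 also: more negative B-score means stronger inhibition of thallium flux through KCNK3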
hERG rescue = compounds protecting human hERG from proarrhythmic drug block; Q12809; 310,000 compounds, 0.51% hits; AID 1511; activation (rescue from dofetilide block), less the hit threshold, % at 10 µM; CHO-hERG, FluxOR thallium flux, dofetilide IC70 present;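 active = activation above the mean of controls blocked by dofetilide plus 5 SD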;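 also: thallium influx through hERG after potassium depolarization seen as dye fluorescence rise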
Each line names hits and unclear results; the compound was inactive in the other large screens. The list is not random: actives were taken first. Their share in the collection is about 3.1%.

CN(C)C(=O)c1ccccc1NC(=O)Cc1cccc2ccccc12	none
CCC12CN(S(=O)(=O)c3ccc(C)cc3)CC(CC)(CN(S(=O)(=O)c3ccc(C)cc3)C1)C2=O	KCNK3 block -9.1
NC(=O)COC(=O)c1ccccc1Nc1ccc(SC(F)F)cc1	none
CCC(=O)N1CCN(c2ccc(NC(=O)COc3ccccc3[N+](=O)[O-])cc2)CC1	none
Cc1cc(NC(=O)c2sccc2C)n(-c2nc3ccccc3[nH]2)n1	KCNK9 block -7.03
Cc1ccsc1/C=N/NC(=O)c1ccc(Cn2cc(Br)cn2)o1	none
Nc1cc(=O)[nH]c(SCC(=O)N2CCCCC2)n1	none
COc1ccccc1-c1cn[nH]c1-c1ccc(OCc2ccc([N+](=O)[O-])cc2)cc1O	none
CCCCCCOC(=O)C[N+](C)(C)CCOC1CC2CCC1(C)C2(C)C (stereo not drawn)	KCNQ1 block 9
Cc1ccc(-c2cc(-c3ccccc3Cl)c(C#N)c(N)n2)o1	none
O=C1OCC=C1NNC(=O)c1cccnc1	none
COC(=O)c1ccnc(/C=N/O)c1	hERG rescue 6.2
Cc1ccc(NC(=S)NC(C)CCc2ccccc2)cc1C (stereo not drawn)	none
CCn1c(=O)c(CCC(=O)NCCN2CCOCC2)c(C)c2c(C)nn(-c3cccc(C)c3)c21	none
c1ccc(-c2nc3ccccn3c2NCc2ccc3c(c2)OCO3)cc1	none
Cn1c(SCC(=O)Nc2ccccc2)nnc1-c1ccc2nonc2c1	none
Nc1ccc(Sc2cnn(-c3ccccc3)c(=O)c2Cl)cc1	none
CC1CN(C(=S)NC(=O)c2ccc(Cl)cc2)CC(C)O1 (stereo not drawn)	hERG rescue 6.4
O=C(O)CSCC(=O)N(Cc1ccccc1)c1nc(-c2ccccc2)c(-c2ccccc2)s1	KCNQ1 block 8
COc1ccc(OC)c(N(CC(=O)NCC2CCCO2)S(=O)(=O)c2ccccc2)c1 (stereo not drawn)	none
Nc1nc(CCl)nc(Nc2ccc3ccccc3c2)n1	KCNQ1 pot 13
CN1CCN(C(=O)COCc2cc(-c3ccc4c(c3)OCO4)on2)CC1	none
O=C1CCc2cc(S(=O)(=O)N3CCCCC3)cc3c2N1CC3	none
COc1cccc(C=NNC(=S)NN=Cc2cccc(OC)c2OC)c1OC	none (no result: KCNK9 block, KCNQ1 pot, KCNQ1 block, hERG rescue)
O=C(CCN1C(=O)/C(=C\C=C\c2ccccc2)SC1=S)Nc1cccc(C(=O)O)c1	hERG rescue 44.8
O=C(CSc1nnnn1C1CC2C=CC1C2)Nc1ccc(C(=O)O)cc1 (stereo not drawn)	none
CCCN(C(=O)C1CC(=O)N(c2ccccc2C(C)CC)C1)C1CCS(=O)(=O)C1 (stereo not drawn)	none (no result: KCNK9 block, KCNQ1 pot, KCNQ1 block, hERG rescue)
CC(C)CNC(=O)c1ccccc1NC(=O)c1ccc(CSc2ccccc2)cc1	KCNQ1 block 7
O=C(NC(=S)N1CCN(c2ccc(C(F)(F)F)cc2[N+](=O)[O-])CC1)c1cccs1	KCNQ1 pot 10
CCCSC(=S)c1c(C)[nH]n(-c2ccccc2)c1=O	KCNQ1 pot 16, hERG rescue 26.9
C=CCn1c(SCc2c(C)noc2C)nc2ccccc2c1=O	none
CCOc1ccc(OCc2cccc(C(=O)Nc3ccc(CN4CCCCC4)cc3)c2)cc1	KCNQ1 block 6
CCn1c(SC(C)C(=O)O)nc2sc3c(c2c1=O)CCC3 (stereo not drawn)	KCNQ1 pot 14, hERG rescue 14.8
O=C(N/N=C\c1cn(-c2ccccc2)nc1-c1ccccc1)c1ccc(Br)o1	KCNK9 block -7.13, KCNQ1 block 13
COC(=O)c1cc(-c2cccc(OC)c2)on1	hERG rescue 7.2
Cc1cc2nc3ccc(=[N+](C)C)cc-3sc2cc1N	KCNQ1 block 6
C=CCn1c(COc2ccc(Cl)cc2)nnc1SCC(=O)N/N=C/c1cccc(O)c1	none
CN(C1=C(N2CCCCC2)C(=O)c2ccccc2C1=O)c1ccccc1	KCNK9 block -15
CCOC(=O)N1CCN(C(=O)COC(=O)c2cc(Cl)c(O)c(Cl)c2)CC1	hERG rescue 8.1
O=C(c1ccc(Cn2c(=S)[nH]c3ccc(N4CCOCC4)cc3c2=O)cc1)N1CCC(N2CCCCC2)CC1	none
Cc1ccc(OCC(=O)NNC(=S)NC(=O)C(C)(C)C)c(Br)c1	KCNQ1 pot 9
Cc1ccc2c(c1)N(C(=O)CCC(=O)NCC(C)c1ccccc1)CC(C)O2 (stereo not drawn)	none
Cc1ccccc1Cn1nc(C)c(NC(=O)c2ccccc2)c1C	hERG rescue 7.6
Cc1[nH]n(-c2cccc3ccccc23)c(=O)c1/C=N/c1sc2c(c1C#N)CCC2	KCNQ1 pot 11
Oc1c(Br)cc(Br)cc1/C=N/c1nc2c(s1)CCCC2	KCNQ1 pot 13
O=C(Nc1ccc(N2CCCCC2)cc1)c1ccc2ccccc2n1	none
CCCCOC(=O)C[N+](C)(C)CCOC1CC2CCC1(C)C2(C)C (stereo not drawn)	KCNQ1 block 7
CC(CN(C)Cc1ccccc1)OC(=O)c1cccs1 (stereo not drawn)	hERG rescue 46.5
Cc1cc(-c2csc3nc[nH]c(=S)c23)cc(C)c1C	KCNQ1 pot 45, hERG rescue 8.1
CCOC(=O)N1CCN(C(=O)COC(=O)c2cc(Cl)cc(Cl)c2)CC1	none (no result: KCNK9 block, KCNQ1 pot, KCNQ1 block, hERG rescue)
O=C(O)C1=C[C@H](c2csc3ccccc23)C[C@H](OCCCCO)O1	none
CCCCCC(=O)NC(NC(=S)NC1CCS(=O)(=O)C1)C(Cl)(Cl)Cl (stereo not drawn)	hERG rescue 5.6
O=C1NC(=O)/C(=C\c2ccccc2OCc2ccccc2)S1	none
Cc1ccc(OCC(=O)NNC(=S)NC(=O)C2CCCCC2)c(C)c1	KCNQ1 pot 8
CCNC(=S)N1CCN(Cc2ccc3c(c2)OCO3)CC1	none
CCC(C)OC(=O)C[N+](C)(C)CCOC1CC2CCC1(C)C2(C)C (stereo not drawn)	KCNQ1 block 7
COc1ccc(/C=N/NC(=O)c2cccc(O)c2)cc1Cn1nc(C)c([N+](=O)[O-])c1C	none
Cc1c(Cl)cccc1NC(=S)NCCC(c1ccccc1)c1ccccc1	KCNQ1 block 11
COC(=O)c1ccccc1NC(=S)N(Cc1ccc2c(c1)OCO2)Cc1cc2cc(C)ccc2[nH]c1=O	none
CCC(C)(c1ccc(C=O)s1)c1ccc(C=O)s1	hERG rescue 6.0
Cc1ccc(C(=O)N/C(=C\c2ccc(-c3ccc(Br)cc3)o2)C(=O)NCCCN(C)C)cc1	KCNQ1 block 8
CCOC(=O)c1cc2cc([N+](=O)[O-])ccc2oc1=O	none
